Measurements from ChEMBL document CHEMBL1833919, “Does the combination of optimal substitutions at the C²-, N⁵- and N⁸-positions of the pyrazolo-triazolo-pyrimidine scaffold guarantee selective modulation of the human A₃ adenosine receptors?” (Bioorg Med Chem, 2011).

Tests used:
Adenosine receptor A1 = target: T1, Adenosine receptor A1 (Homo sapiens, UniProt P30542); assay: Displacement of [3H]CCPA from human recombinant adenosine A1 receptor expressed in CHO cells after 3 hrs; type: cell-based
T1 sequence (P30542 whole entry): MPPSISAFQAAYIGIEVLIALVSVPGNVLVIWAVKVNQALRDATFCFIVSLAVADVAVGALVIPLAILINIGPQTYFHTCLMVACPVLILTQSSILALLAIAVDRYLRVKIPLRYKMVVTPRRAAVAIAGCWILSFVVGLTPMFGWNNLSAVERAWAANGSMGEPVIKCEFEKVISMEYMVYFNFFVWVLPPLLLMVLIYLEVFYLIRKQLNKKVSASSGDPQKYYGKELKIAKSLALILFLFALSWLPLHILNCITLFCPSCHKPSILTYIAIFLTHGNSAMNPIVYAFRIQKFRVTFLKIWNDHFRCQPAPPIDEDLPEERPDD
Method in brief: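 CHO membranes (two-step spin, stored -80 °C), 20 μg protein, incubated 3 h at 25 °C in 200 μL 50 mM Tris/HCl pH 7.4 with 1 nM [3H]CCPA, 0.2 U/mL adenosine deaminase and a range of test concentrations. Nonspecific binding with 1 mM theophylline. Filtration and scintillation counting. Ki by Cheng-Prusoff; n = 3-6, geometric means, 95% CI.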

Adenosine receptor A2a = Adenosine receptor A2a (Homo sapiens, UniProt P29274); assay: Displacement of [3H]NECA from human recombinant adenosine 2A receptor expressed in CHO cells after 3 hrs; type: cell-based
Method in brief: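 Membranes at 50 μg protein, incubated 3 h at 25 °C in 50 mM Tris/HCl, 10 mM MgCl2, pH 7.4 with 30 nM [3H]NECA and varied test concentrations. 100 μM R-PIA defined nonspecific binding. Bound ligand separated on glass-fiber filters and counted. Ki by Cheng-Prusoff; n = 3-6, geometric means, 95% CI.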

Adenosine receptor A2b = target: T2, Adenosine receptor A2b (Homo sapiens, UniProt P29275); assay: Antagonist activity human recombinant adenosine 2B receptor expressed in CHO cells assessed as inhibition of NECA-stimulated adenylyl cyclase activity; type: functional, cell-based
T2 sequence (P29275 whole entry): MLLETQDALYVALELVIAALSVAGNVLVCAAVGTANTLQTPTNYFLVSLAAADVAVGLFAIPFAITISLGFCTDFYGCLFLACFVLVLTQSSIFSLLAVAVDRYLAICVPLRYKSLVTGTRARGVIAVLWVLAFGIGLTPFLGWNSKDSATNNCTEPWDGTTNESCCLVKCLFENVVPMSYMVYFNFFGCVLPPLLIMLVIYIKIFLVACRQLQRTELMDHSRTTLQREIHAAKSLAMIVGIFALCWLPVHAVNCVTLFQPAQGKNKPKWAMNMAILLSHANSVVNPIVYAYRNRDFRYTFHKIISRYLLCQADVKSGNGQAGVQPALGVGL
Method in brief: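 Membranes from hA2B-expressing CHO cells, single 54,000g 30-min spin, resuspended in 50 mM Tris/HCl pH 7.4 and used at once. Incubated 20 min with about 150,000 cpm [α-32P]ATP, no EGTA or NaCl. IC50 from concentration-dependent inhibition of NECA-stimulated adenylyl cyclase, converted to Ki; n = 3-6, geometric means with 95% confidence limits.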

Adenosine receptor A3 = target: T3, Adenosine receptor A3 (Homo sapiens, UniProt P0DMS8); assay: Displacement of [3H]NECA from human recombinant adenosine A3 receptor expressed in CHO cells after 3 hrs; type: cell-based
T3 sequence (P0DMS8 whole entry): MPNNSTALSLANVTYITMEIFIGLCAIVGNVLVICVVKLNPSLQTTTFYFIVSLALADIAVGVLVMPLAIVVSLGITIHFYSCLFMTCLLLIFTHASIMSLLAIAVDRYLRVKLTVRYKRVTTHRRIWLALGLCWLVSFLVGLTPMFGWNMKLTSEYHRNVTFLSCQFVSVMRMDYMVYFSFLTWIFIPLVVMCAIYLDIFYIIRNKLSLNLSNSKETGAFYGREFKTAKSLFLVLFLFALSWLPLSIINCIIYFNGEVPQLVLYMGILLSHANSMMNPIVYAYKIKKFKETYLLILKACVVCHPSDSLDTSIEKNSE
Method in brief: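 20 μg membrane protein in 50 mM Tris/HCl, 1 mM EDTA, 10 mM MgCl2, pH 8.25 with 10 nM [3H]NECA and test compound over a concentration range, 3 h at 25 °C. Nonspecific binding with 100 μM R-PIA. Filtration, then counting. Ki via Cheng-Prusoff; n = 3-6, geometric means with 95% CI.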

[1] = target: Adenosine receptors; A1 & A3 (Homo sapiens) (UniProt P30542+P0DMS8); assay: Selectivity ratio of Ki for human recombinant adenosine A1 receptor to Ki for human recombinant adenosine A3 receptor
Homo sapiens = species on record: Homo sapiens; assay: Selectivity ratio of Ki for human recombinant adenosine 2a receptor to Ki for human recombinant adenosine A3 receptor

Adenosine receptor A2a, sequence (P29274 whole entry): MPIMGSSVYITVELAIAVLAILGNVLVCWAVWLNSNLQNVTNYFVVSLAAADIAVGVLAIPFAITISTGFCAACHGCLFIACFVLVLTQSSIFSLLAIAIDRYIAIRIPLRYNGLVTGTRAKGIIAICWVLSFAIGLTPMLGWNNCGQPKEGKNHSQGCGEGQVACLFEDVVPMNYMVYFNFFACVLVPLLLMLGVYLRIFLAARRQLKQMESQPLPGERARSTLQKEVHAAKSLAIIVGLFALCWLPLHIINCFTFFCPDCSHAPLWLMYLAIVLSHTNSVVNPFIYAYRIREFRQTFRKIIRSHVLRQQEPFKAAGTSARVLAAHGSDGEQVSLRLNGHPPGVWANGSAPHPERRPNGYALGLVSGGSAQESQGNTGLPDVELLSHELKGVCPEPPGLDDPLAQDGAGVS

Ki (Adenosine receptor A1) [nM]	Ki (Adenosine receptor A2a) [nM]	Ki (Adenosine receptor A2b) [nM]	Ki (Adenosine receptor A3) [nM]	Ratio Ki [1]	Ratio Ki (Homo sapiens)	SMILES
232	571	> 30000	3.34	69.5	171	O=C(Cc1ccccc1)Nc1nc2nn(CCc3ccccc3)cc2c2nc(-c3ccc(F)cc3)nn12
> 10000	2360	> 10000	2.5	> 4000	944	Cn1cc2c(nc(NC(=O)Nc3ccccc3)n3nc(-c4ccc(Br)cc4)nc23)n1
395	4040	> 30000	17.1	23.1	236	O=C(Nc1nc2nn(CCc3ccccc3)cc2c2nc(-c3ccc(F)cc3)nn12)c1ccccc1
> 100000	> 100000	> 10000	2.1	> 47600	> 47600	COc1ccc(NC(=O)Nc2nc3nn(C)cc3c3nc(-c4ccc(-c5ccccc5)cc4)nn23)cc1
> 100000	> 100000	> 10000	2.36	> 42400	> 42400	COc1ccc(NC(=O)Nc2nc3nn(C)cc3c3nc(-c4ccc(C(F)(F)F)cc4)nn23)cc1
6490	1460	> 10000	1.33	4880	1100	COc1ccc(NC(=O)Nc2nc3nn(C)cc3c3nc(-c4ccc(Cl)cc4)nn23)cc1
221	19400	> 30000	11.4	19.4	1700	O=C(Nc1nc2nn(CCc3ccccc3)cc2c2nc(-c3ccc(Cl)cc3)nn12)c1ccccc1
932	3090	> 30000	–	110	364	O=C(Cc1ccccc1)Nc1nc2nn(CCc3ccccc3)cc2c2nc(-c3ccc(Cl)cc3)nn12
–	–	–	–	3710	2380	Cn1cc2c(nc(NC(=O)Nc3ccccc3)n3nc(-c4ccco4)nc23)n1
192	614	> 30000	3.02	63.6	203	O=C(Cc1ccccc1)Nc1nc2nn(CCc3ccccc3)cc2c2nc(-c3ccccc3)nn12
> 30000	> 30000	> 10000	5.9	> 5090	> 5090	Cn1cc2c(nc(NC(=O)Nc3ccccc3)n3nc(-c4ccc(-c5ccccc5)cc4)nc23)n1
> 30000	5930	> 10000	1.72	> 17400	3450	Cn1cc2c(nc(NC(=O)Nc3ccc(F)cc3)n3nc(-c4ccc(Br)cc4)nc23)n1
> 100000	6930	> 10000	304	> 329	22.8	Cn1cc2c(nc(N)n3nc(-c4ccc(C(F)(F)F)cc4)nc23)n1
–	–	–	45	2.67	1.33	O=C(Cc1ccccc1)Nc1nc2nn(CCc3ccccc3)cc2c2nc(-c3ccco3)nn12
> 100000	> 30000	> 10000	147	> 680	> 204	Cn1cc2c(nc(N)n3nc(-c4ccc(-c5ccccc5)cc4)nc23)n1
> 10000	> 10000	> 10000	> 10000	–	–	O=C(Cc1ccccc1)Nc1nc2nn(CCc3ccccc3)cc2c2nc(-c3ccc(Br)cc3)nn12
5550	987	> 10000	1.71	3250	577	Cn1cc2c(nc(NC(=O)Nc3ccccc3)n3nc(-c4ccc(Cl)cc4)nc23)n1
> 30000	1060	> 10000	5.3	> 5660	200	Cn1cc2c(nc(NC(=O)Nc3ccc(F)cc3)n3nc(-c4ccc(Cl)cc4)nc23)n1
> 10000	8400	> 10000	1.95	> 5130	4310	COc1ccc(NC(=O)Nc2nc3nn(C)cc3c3nc(-c4ccc(Br)cc4)nn23)cc1
831	25200	> 10000	28.9	28.8	872	COc1ccc(-c2nc3c4cn(CCc5ccccc5)nc4nc(NC(=O)c4ccccc4)n3n2)cc1
12900	36000	> 10000	3.44	3750	10500	Cn1cc2c(nc(NC(=O)Nc3ccccc3)n3nc(-c4ccc(C(F)(F)F)cc4)nc23)n1
> 100000	> 100000	> 10000	4.06	> 24600	> 24600	Cn1cc2c(nc(NC(=O)Nc3ccc(F)cc3)n3nc(-c4ccc(-c5ccccc5)cc4)nc23)n1
4420	> 30000	> 10000	1.91	2310	> 15700	Cn1cc2c(nc(NC(=O)Nc3ccc(F)cc3)n3nc(-c4ccc(C(F)(F)F)cc4)nc23)n1
